Data published in ChEMBL document CHEMBL1122777, “Effect of tellurium position on the myocardial uptake of radioiodinated 18-iodotellura-17-octadecenoic acid analogues” (1984).

Assays:
Rattus norvegicus [1] = assay: Heart uptake after 60 min was determined in female Fischer rats after [125I]-labeled compound complexed with bovine serum albumin was injected intravenously; assay type: functional
In short: (§1)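 Female Fischer 344 rats (fed ad libitum) under ether anaesthesia received the ¹²⁵I fatty acid in a lateral tail vein. Dose was ~3.8–4.8 μCi per rat (sp act ~125–240 mCi/mmol), given in 0.5 mL 6% bovine albumin (final ethanol 10%) after filtration. Four rats per time point were used. Tissue radioactivity is % injected dose/g, mean with range, calculated against standards of the injected solution.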

Rattus norvegicus [2] = assay: Heart uptake after 120 min was determined in female Fischer rats after [125I]-labeled compound complexed with bovine serum albumin was injected intravenously; assay type: functional; in short: as §1
Rattus norvegicus [3] = assay: Heart uptake after 240 min was determined in female Fischer rats after [125I]-labeled compound complexed with bovine serum albumin was injected intravenously; assay type: functional; in short: as §1
Rattus norvegicus [4] = assay: Heart uptake after 30 min was determined in female Fischer rats after [125I]-labeled compound complexed with bovine serum albumin was injected intravenously; assay type: functional; in short: as §1
Rattus norvegicus [5] = assay: Heart uptake after 5 min was determined in female Fischer rats after [125I]-labeled compound complexed with bovine serum albumin was injected intravenously; assay type: functional; in short: as §1
[6] = Ratio of heart to blood uptake after 120 min was determined in female Fischer rats after [125I]-labeled compound complexed with bovine serum albumin was injected intravenously; assay type: functional
In short: (§2)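 Female Fischer 344 rats (food and water ad libitum) given the 125I-labelled fatty acid in 6% bovine albumin with 10% final ethanol, filtered, 0.5 mL into a lateral tail vein under ether anaesthesia. Four rats per time point. Tissue activity expressed as % injected dose/g against assayed injectate standards. Mean heart/tissue ratios were calculated from mean %ID/g values.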

[7] = Ratio of heart to blood uptake after 240 min was determined in female Fischer rats after [125I]-labeled compound complexed with bovine serum albumin was injected intravenously; assay type: functional; in short: as §2
[8] = Ratio of heart to blood uptake after 30 min was determined in female Fischer rats after [125I]-labeled compound complexed with bovine serum albumin was injected intravenously; assay type: functional; in short: as §2
[9] = Ratio of heart to blood uptake after 5 min was determined in female Fischer rats after [125I]-labeled compound complexed with bovine serum albumin was injected intravenously; assay type: functional; in short: as §2
[10] = Ratio of heart to blood uptake after 60 min was determined in female Fischer rats after [125I]-labeled compound complexed with bovine serum albumin was injected intravenously; assay type: functional; in short: as §2
[11] = Ratio of heart to kidneys uptake after 120 min was determined in female Fischer rats after [125I]-labeled compound complexed with bovine serum albumin was injected intravenously; assay type: functional, Heart/Kidney; in short: as §2
[12] = Ratio of heart to kidneys uptake after 240 min was determined in female Fischer rats after [125I]-labeled compound complexed with bovine serum albumin was injected intravenously; assay type: functional, Heart/Kidney; in short: as §2
[13] = Ratio of heart to kidneys uptake after 30 min was determined in female Fischer rats after [125I]-labeled compound complexed with bovine serum albumin was injected intravenously; assay type: functional, Heart/Kidney; in short: as §2
[14] = Ratio of heart to kidneys uptake after 5 min was determined in female Fischer rats after [125I]-labeled compound complexed with bovine serum albumin was injected intravenously; assay type: functional, Heart/Kidney; in short: as §2
[15] = Ratio of heart to kidneys uptake after 60 min was determined in female Fischer rats after [125I]-labeled compound complexed with bovine serum albumin was injected intravenously; assay type: functional, Heart/Kidney; in short: as §2
[16] = Ratio of heart to liver uptake after 120 min was determined in female Fischer rats after [125I]-labeled compound complexed with bovine serum albumin was injected intravenously; assay type: functional; in short: as §2
[17] = Ratio of heart to liver uptake after 5 min was determined in female Fischer rats after [125I]-labeled compound complexed with bovine serum albumin was injected intravenously; assay type: functional; in short: as §2
[18] = Ratio of heart to liver uptake after 60 min was determined in female Fischer rats after [125I]-labeled compound complexed with bovine serum albumin was injected intravenously; assay type: functional; in short: as §2
[19] = Ratio of heart to liver uptake after 240 min was determined in female Fischer rats after [125I]-labeled compound complexed with bovine serum albumin was injected intravenously; assay type: functional; in short: as §2
[20] = Ratio of heart to lungs uptake after 120 min was determined in female Fischer rats after [125I]-labeled compound complexed with bovine serum albumin was injected intravenously; assay type: functional; in short: as §2
[21] = Ratio of heart to lungs uptake after 240 min was determined in female Fischer rats after [125I]-labeled compound complexed with bovine serum albumin was injected intravenously; assay type: functional; in short: as §2
[22] = Ratio of heart to lungs uptake after 30 min was determined in female Fischer rats after [125I]-labeled compound complexed with bovine serum albumin was injected intravenously; assay type: functional; in short: as §2
[23] = Ratio of heart to lungs uptake after 5 min was determined in female Fischer rats after [125I]-labeled compound complexed with bovine serum albumin was injected intravenously; assay type: functional; in short: as §2
[24] = Ratio of heart to lungs uptake after 60 min was determined in female Fischer rats after [125I]-labeled compound complexed with bovine serum albumin was injected intravenously; assay type: functional; in short: as §2
[25] = Ratio of heart to liver uptake after 30 min was determined in female Fischer rats after [125I]-labeled compound complexed with bovine serum albumin was injected intravenously; assay type: functional; in short: as §2
Rattus norvegicus [26] = assay: Liver uptake after 1d was determined in female Fischer rats after [125I]-labeled compound complexed with bovine serum albumin was injected intravenously; assay type: functional; in short: as §1
Rattus norvegicus [27] = assay: Liver uptake after 30 min was determined in female Fischer rats after [125I]-labeled compound complexed with bovine serum albumin was injected intravenously; assay type: functional; in short: as §1
Rattus norvegicus [28] = assay: Liver uptake after 4 hr was determined in female Fischer rats after [125I]-labeled compound complexed with bovine serum albumin was injected intravenously; assay type: functional; in short: as §1
Rattus norvegicus [29] = assay: Liver uptake after 5 min was determined in female Fischer rats after [125I]-labeled compound complexed with bovine serum albumin was injected intravenously; assay type: functional; in short: as §1
Rattus norvegicus [30] = assay: Liver uptake after 60 min was determined in female Fischer rats after [125I]-labeled compound complexed with bovine serum albumin was injected intravenously; assay type: functional; in short: as §1
Rattus norvegicus [31] = assay: Uptake in lungs after 1 day was determined in female Fischer rats after [125I]-labeled compound complexed with bovine serum albumin was injected intravenously; assay type: functional
In short: (§3)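 Female Fischer 344 rats with free access to food and water. The 125I-labelled fatty acid (~3.8–4.8 μCi; sp act. ~125–240 mCi/mmol) was complexed with 6% bovine serum albumin (10% final ethanol), filtered, and 0.5 mL was injected via a lateral tail vein under ether anaesthesia. Four rats per time point. Values are mean % injected dose/g, calculated against injectate standards. Thyroid weight was taken as 7.5 mg/100 g body weight.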

Rattus norvegicus [32] = assay: Uptake in lungs after 30 min was determined in female Fischer rats after [125I]-labeled compound complexed with bovine serum albumin was injected intravenously; assay type: functional; in short: as §3
Rattus norvegicus [33] = assay: Uptake in lungs after 4 hr was determined in female Fischer rats after [125I]-labeled compound complexed with bovine serum albumin was injected intravenously; assay type: functional; in short: as §3
Rattus norvegicus [34] = assay: Uptake in lungs after 5 min was determined in female Fischer rats after [125I]-labeled compound complexed with bovine serum albumin was injected intravenously; assay type: functional; in short: as §3
Rattus norvegicus [35] = assay: Uptake in lungs after 60 min was determined in female Fischer rats after [125I]-labeled compound complexed with bovine serum albumin was injected intravenously; assay type: functional; in short: as §3
Rattus norvegicus [36] = assay: Thyroid uptake after 5 min was determined in female Fischer rats after [125I]-labeled compound complexed with bovine serum albumin was injected intravenously; assay type: functional; in short: as §3
Rattus norvegicus [37] = assay: Kidney uptake after 5 min was determined in female Fischer rats after [125I]-labeled compound complexed with bovine serum albumin was injected intravenously; assay type: functional; in short: as §1
Rattus norvegicus [38] = assay: Blood uptake after 1d was determined in female Fischer rats after [125I]-labeled compound complexed with bovine serum albumin was injected intravenously; assay type: functional; in short: as §1
Rattus norvegicus [39] = assay: Blood uptake after 30 min was determined in female Fischer rats after [125I]-labeled compound complexed with bovine serum albumin was injected intravenously; assay type: functional; in short: as §1
Rattus norvegicus [40] = assay: Blood uptake after 4 hr was determined in female Fischer rats after [125I]-labeled compound complexed with bovine serum albumin was injected intravenously; assay type: functional; in short: as §1
Rattus norvegicus [41] = assay: Blood uptake after 5 min was determined in female Fischer rats after [125I]-labeled compound complexed with bovine serum albumin was injected intravenously; assay type: functional; in short: as §1
Rattus norvegicus [42] = assay: Blood uptake after 60 min was determined in female Fischer rats after [125I]-labeled compound complexed with bovine serum albumin was injected intravenously; assay type: functional; in short: as §1
Rattus norvegicus [43] = assay: Heart uptake after 1d was determined in female Fischer rats after [125I]-labeled compound complexed with bovine serum albumin was injected intravenously; assay type: functional; in short: as §1
Rattus norvegicus [44] = assay: Heart uptake after 4 hr was determined in female Fischer rats after [125I]-labeled compound complexed with bovine serum albumin was injected intravenously; assay type: functional; in short: as §1

O=C(O)CCCCC[Te]CCCCCCCCC/C=C/I
Injected dose/g (Rattus norvegicus [1]): 2.96% | Injected dose/g (Rattus norvegicus [2]): 2.86% | Injected dose/g (Rattus norvegicus [3]): 2.37% | Injected dose/g (Rattus norvegicus [4]): 2.78% | Injected dose/g (Rattus norvegicus [5]): 3.47% | Ratio [6]: 12 | Ratio [7]: 8 | Ratio [8]: 13 | Ratio [9]: 13 | Ratio [10]: 13 | Ratio [11]: 3.3 | Ratio [12]: 3.1 | Ratio [13]: 3.1 | Ratio [14]: 3.3 | Ratio [15]: 3.1 | Ratio [16]: 0.59 | Ratio [17]: 0.56 | Ratio [18]: 0.55 | Ratio [19]: 0.54 | Ratio [20]: 2.9 | Ratio [21]: 2.8 | Ratio [22]: 2.9 | Ratio [23]: 2.7 | Ratio [24]: 2.9 | Ratio [25]: 0.49

O=C(O)CCCCCCCCCCC[Te]CCC/C=C/I
Injected dose/g (Rattus norvegicus [1]): 1.81% | Injected dose/g (Rattus norvegicus [2]): 1.03% | Injected dose/g (Rattus norvegicus [3]): 0.76% | Injected dose/g (Rattus norvegicus [4]): 1.52% | Injected dose/g (Rattus norvegicus [5]): 1.46% | Ratio [6]: 1.5 | Ratio [7]: 1.2 | Ratio [8]: 2.5 | Ratio [9]: 8 | Ratio [10]: 2.6 | Ratio [11]: 1.1 | Ratio [12]: 1.9 | Ratio [13]: 1.5 | Ratio [14]: 1.5 | Ratio [15]: 1.6 | Ratio [16]: 0.42 | Ratio [17]: 0.17 | Ratio [18]: 0.41 | Ratio [19]: 0.39 | Ratio [20]: 1.3 | Ratio [21]: 1.1 | Ratio [22]: 1.7 | Ratio [23]: 1.6 | Ratio [24]: 1.6 | Ratio [25]: 0.29

O=C(O)CCC[Te]CCCCCCCCCCC/C=C/I
Injected dose/g (Rattus norvegicus [26]): 3.64% | Injected dose/g (Rattus norvegicus [27]): 5.53% | Injected dose/g (Rattus norvegicus [28]): 4.76% | Injected dose/g (Rattus norvegicus [29]): 6.56% | Injected dose/g (Rattus norvegicus [30]): 7.33% | Injected dose/g (Rattus norvegicus [31]): 0.71% | Injected dose/g (Rattus norvegicus [32]): 1.54% | Injected dose/g (Rattus norvegicus [33]): 0.92% | Injected dose/g (Rattus norvegicus [34]): 1.47% | Injected dose/g (Rattus norvegicus [35]): 1.16% | Injected dose/g (Rattus norvegicus [36]): 6.03% | Injected dose/g (Rattus norvegicus [1]): 4.33% | Injected dose/g (Rattus norvegicus [37]): 1.02% | Injected dose/g (Rattus norvegicus [38]): 0.18% | Injected dose/g (Rattus norvegicus [39]): 0.16% | Injected dose/g (Rattus norvegicus [40]): 0.19% | Injected dose/g (Rattus norvegicus [41]): 0.11% | Injected dose/g (Rattus norvegicus [42]): 0.19% | Injected dose/g (Rattus norvegicus [43]): 3.96% | Injected dose/g (Rattus norvegicus [4]): 4.64% | Injected dose/g (Rattus norvegicus [5]): 3.99% | Ratio [6]: 20 | Ratio [7]: 18 | Ratio [8]: 30 | Ratio [9]: 37 | Ratio [10]: 23 | Ratio [11]: 4 | Ratio [12]: 4.3 | Ratio [13]: 4.6 | Ratio [14]: 3.9 | Ratio [15]: 3.7 | Ratio [16]: 0.74 | Ratio [17]: 0.6 | Ratio [18]: 0.59 | Ratio [19]: 0.75 | Ratio [20]: 3.6 | Ratio [21]: 3.9 | Ratio [22]: 3 | Ratio [23]: 2.7 | Ratio [24]: 3.7 | Ratio [25]: 0.84 | Injected dose/g (Rattus norvegicus [44]): 3.57%
